# This is a sample that favours compounds with a hit; in the whole collection about 3.1% have one here.
# KCNQ1 pot: potentiators or activators of human KCNQ1 potassium channel. P51787. CHO-K1 KCNQ1, thallium flux FluxOR fluorescence; hits give high values. B-score at 10 µM. 0.35% of 310,000 active;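 active = fluorescence ratio B-score, a plate-corrected score, at least three library SD, with initial intensity B-score within 5 SD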
# Target sequence (P51787 whole entry, looked up): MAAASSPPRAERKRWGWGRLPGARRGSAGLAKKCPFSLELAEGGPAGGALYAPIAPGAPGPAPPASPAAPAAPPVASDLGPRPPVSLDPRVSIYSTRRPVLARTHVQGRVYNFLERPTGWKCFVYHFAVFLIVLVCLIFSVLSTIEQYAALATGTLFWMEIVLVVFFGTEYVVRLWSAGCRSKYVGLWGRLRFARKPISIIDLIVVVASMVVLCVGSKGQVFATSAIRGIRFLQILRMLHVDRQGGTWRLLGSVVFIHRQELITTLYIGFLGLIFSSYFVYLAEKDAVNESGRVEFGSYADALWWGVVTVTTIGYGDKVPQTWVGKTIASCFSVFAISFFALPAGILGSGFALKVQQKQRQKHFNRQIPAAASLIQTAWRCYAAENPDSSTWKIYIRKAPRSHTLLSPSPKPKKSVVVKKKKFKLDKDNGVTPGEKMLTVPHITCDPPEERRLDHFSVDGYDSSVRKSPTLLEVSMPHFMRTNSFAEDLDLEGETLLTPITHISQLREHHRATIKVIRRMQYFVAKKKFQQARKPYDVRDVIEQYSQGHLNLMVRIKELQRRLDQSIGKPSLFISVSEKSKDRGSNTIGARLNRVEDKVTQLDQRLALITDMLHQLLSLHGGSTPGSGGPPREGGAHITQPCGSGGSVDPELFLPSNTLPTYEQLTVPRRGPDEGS
#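 Schedule – 37 °C overnight plating, 90-min dark dye load, 20-min compound pretreatment · System – stable KCNQ1 CHO-K1 line · Probe or stimulus – thallium- and potassium-containing depolarizing buffer · Measured by – kinetic FluxOR fluorescence, 10 s baseline plus 110 s post-stimulus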
# KCNK3 block: human KCNK3 channel inhibition, primary screen; B-score at 10 µM; CHO-KCNK3 thallium flux, FluxOR fluorescence; hits give low values; 0.84% of 340,000 active; O14649; AID 602410;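 active = B-score under library mean minus 4 SD, starting fluorescence ratio at most library mean plus 5 SD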;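 also: more negative B-score means stronger inhibition of thallium flux through KCNK3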
# KCNQ1 block: blocks the human KCNQ1 potassium channel; CHO-K1 KCNQ1, FluxOR thallium flux fluorescence; hits give high values; 1.3% of 310,000 active; B-score at 10 µM;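 active = compounds whose thallium flux B-score, printed positive for inhibition, exceeds three library SD while starting fluorescence stays within three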;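 also: channel opened by potassium depolarization with thallium stimulus after 20 min compound exposure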
# KCNK9 block: blocks the human KCNK9 two-pore domain potassium channel; Q9NPC2; HEK293 KCNK9, FluxOR thallium flux fluorescence; hits give low values; B-score at 10 µM; 1.2% of 310,000 active; AID 488922;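 active = ratio B-score over 3 SD below the library mean, with starting fluorescence within 5 SD of its mean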;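 also: negative B-score means less thallium flux so channel inhibition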
# hERG rescue: shields human hERG channel from block by proarrhythmic agents; AID 1511; Q12809; CHO-hERG, FluxOR thallium flux, dofetilide IC70 present; activation (rescue from dofetilide block), less the hit threshold, % at 10 µM; 0.51% of 310,000 active;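 active = activation above the mean of controls blocked by dofetilide plus 5 SD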;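 also: thallium influx through hERG after potassium depolarization seen as dye fluorescence rise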
# KCNK9 block conf: human KCNK9 inhibitor confirmation; AID 492992; HEK293 KCNK9 cells, FluxOR thallium flux fluorescence; inhibition, % at 10 µM; 43% of 4,900 active; shares compounds with KCNK9 block;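 active = thallium signal inhibited by more than 5 SD of the compound-free buffer control wells, on both duplicate plates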;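 also: 0% = assay buffer control wells without compound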
# Kir21 sel: selectivity of KCNK9 modulators against mouse Kir2.1; shares compounds with KCNK9 block; Kir2.1 cells, FluxOR thallium flux fluorescence; inhibition, % at 10 µM; 4% of 4,900 active; AID 492993;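 active = thallium signal drop more than 5 SD beyond the mean of the no-compound control wells, seen in both duplicate plates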;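 also: signal is fluorescence rise after thallium addition divided by baseline fluorescence; plate controls were assay buffer only for no effect and full block by chlorpromazine control for full effect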
# HEK293 Tl ctr: second check of KCNK9 modulator effects in non-induced HEK293 cells | shares compounds with KCNK9 block | FluxOR thallium flux | inhibition, % at 10 µM | 40% of 4,900 active | AID 492997;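 active = thallium signal drop beyond 5 SD of the untreated control mean, on both duplicate plates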;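 also: plate controls were buffer only IC0 wells for no effect and SID17386958 at its maximal inhibitory level for full effect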
# Numbers without * were called inactive; i = inactive; · = no result shown.
SMILES,KCNQ1 pot,KCNK3 block,KCNQ1 block,KCNK9 block,hERG rescue,KCNK9 block conf,Kir21 sel,HEK293 Tl ctr
CCCn1c(SCC(=O)N2c3ccccc3Sc3ccccc32)nc2c1c(=O)n(C)c(=O)n2C,i,i,i,i,-19.1,·,·,·
Cc1c(/C=N/n2cnnc2)c2ccccc2n1CCOc1ccc(Cl)cc1,i,i,i,-8.25*,-12.4,i,i,i
Nc1nc(Nc2ccccc2)nc(NCc2ccccc2)c1[N+](=O)[O-],i,i,i,i,-4.1,·,·,·
CN(C)CCNC(=O)C(=O)Nc1cc2c3c(c1)CCN3C(=O)CC2,i,i,i,i,-4.5,·,·,·
CCOC(=O)C1CCCN(S(=O)(=O)Cc2ccc(Cl)cc2)C1 (configuration not stated),i,i,i,i,-8.5,·,·,·
CCOC(=O)C1=C(CSc2nc(-c3ccccc3)ccc2C#N)OC(N)=C(C#N)C1c1cccnc1 (configuration not stated),i,-16.6*,i,-18.5*,-10.8,68.5%*,i,40.5%*
CC1=NOC(=O)/C1=C\c1ccc(-c2ccc(Cl)cc2Cl)o1,i,i,i,i,-5.0,i,i,i
CC(=O)NC(c1ccc(C(C)C)cc1)c1c(O)ccc2ccccc12 (configuration not stated),i,i,i,i,-1.9,·,·,·
COc1cc(OC)c(OC)cc1/C=C1\CCC/C(=C\c2cc(OC)c(OC)cc2OC)C1=O,i,i,i,i,-5.7,·,·,·
COc1ccc(NC(=O)O/N=C2/CCCc3ccc(OC)cc32)cc1,i,i,i,-11.8*,-10.8,66.5%*,33.5%*,26.0%*
CCOc1cc(CN2CCN(c3ccc(C(C)=O)cc3)CC2)ccc1OC,i,i,i,i,-12.5,·,·,·
Cc1ccc(-c2ccc(=O)n(Cc3cccc(Br)c3)n2)cc1,i,i,i,i,0.6,·,·,·
COc1ccc(-c2ocnc2C(=O)Nc2ccccc2N2CCCCC2)cc1,i,i,i,-9.34*,-8.5,i,i,27.5%*
Clc1ccc(OCCOCCNCc2ccccc2)cc1Cl,i,i,i,i,-11.1,·,·,·
O=[N+]([O-])c1ccc(Oc2ccc(S(=O)(=O)Nc3ccccc3)cc2)cc1,i,i,i,i,-7.9,·,·,·
Cc1ccc(S(=O)(=O)NCC(=O)OCC(=O)Nc2cccc(S(=O)(=O)N3CCOCC3)c2)cc1,·,i,·,·,·,·,·,·
CCN(CC)S(=O)(=O)c1ccc(C)c(NC(=S)NC2CCCCC2)c1,i,i,i,i,-7.5,i,i,i
O=C(Cc1ccsc1)N1CCc2c([nH]c3ccccc23)C1c1ccccn1 (configuration not stated),i,i,i,i,-6.8,·,·,·
COc1ccc(S(=O)(=O)N2CCC(C(=O)NCc3cccnc3)CC2)cc1Cl,i,i,i,i,-3.2,·,·,·
CCOc1ccc(C(=O)NCC(=O)Nc2ncccc2C)cc1OCC,i,i,i,i,-5.5,51.0%*,i,i
CCN(C(=O)COC(=O)CCc1ccc(OC)cc1)c1c(N)n(Cc2ccccc2)c(=O)[nH]c1=O,·,i,·,·,·,·,·,·
CN(Cc1ccccc1)C(=O)CSc1nc2ccccc2c(=O)n1Cc1ccco1,i,i,i,i,-19.0,i,i,i
Cc1ccc(S(=O)(=O)NN2C(=O)/C(=C/c3ccc(F)cc3)SC2=S)cc1,i,i,i,i,-2.3,·,·,·
Cc1cccc(C)c1OCc1cc(C(=O)N2CCCCCCC2)no1,i,i,i,i,-9.5,·,·,·
COC1CCCCC1Nc1cccc(SC)c1 (configuration not stated),i,i,i,i,-1.8,i,i,i
SMILES,KCNQ1 pot,KCNK3 block,KCNQ1 block,KCNK9 block,hERG rescue,KCNK9 block conf,Kir21 sel,HEK293 Tl ctr
CN1C[C@@H]2[C@@H]3C(=O)N(C)C(=O)[C@@H]3[C@](C)(C1=O)N2C(=O)c1ccc(C(F)(F)F)cc1,·,i,·,·,·,·,·,·
CCCCOC(=O)Nc1nnc(SCCOc2ccc(C)cc2)s1,i,i,i,i,-12.7,i,i,i
NS(=O)(=O)c1ccc(CNC(=O)c2cc(=O)c3cc(Cl)ccc3o2)cc1,i,i,i,i,-8.2,·,·,·
Cc1nn(-c2ccccc2)c(C)c1NC(=O)COC(=O)CCc1ccccc1,i,i,i,i,-7.5,·,·,·
c1ccc(-c2nc(NCc3cccs3)c3ccccc3n2)cc1,i,i,i,i,-8.2,·,·,·
CC(C)CCNC(=O)c1c(CSc2ccc(Cl)cc2)noc1C(=O)NCc1ccccc1,i,i,i,i,-6.5,i,i,i
Cc1cc(N2CCOCC2)n2nc(-c3cccc(F)c3)cc2n1,i,i,i,i,-6.1,·,·,·
N#C/C(=C/c1ccc(N2CCCCCC2)o1)c1cccc(F)c1,i,-13*,9*,-15.1*,-26.0,74.0%*,i,71.0%*
CSc1ccccc1OCc1cc(C(=O)N2CCNC(=O)C2)no1,i,i,i,i,-12.0,·,·,·
Fc1cccc(NC(=S)N2CCn3cccc3C2c2cccnc2)c1 (configuration not stated),i,i,i,i,-18.1,·,·,·
COCCn1c(C)cc(C(=O)CSc2nnnn2C2CCCC2)c1C,·,i,·,·,·,·,·,·
Cc1ccc(C2N(C)c3ccccc3-c3nc4ccccc4n32)o1 (configuration not stated),i,i,i,-11.4*,-10.8,32.5%*,i,30.5%*
Cc1ccc(Sc2nc(-c3ccccc3)nnc2C(F)(F)F)cc1,i,i,i,i,-10.9,i,i,i
O=C(CSc1nc2ccccc2c(=O)n1-c1ccc(Cl)cc1)c1ccco1,i,i,i,i,-8.9,·,·,·
CCOc1cc(CN2CCN(c3cccc(C(F)(F)F)c3)CC2)ccc1OC,i,i,i,i,-3.6,i,i,i
COc1ccc(S(=O)(=O)N2CC3CCCN3c3ccc(C(F)(F)F)cc32)cc1 (configuration not stated),i,i,i,-18.1*,-3.3,72.5%*,i,44.0%*
CCn1c(SCC#N)nc2c(c1=O)C1(CCCC1)Cc1ccccc1-2,i,i,i,-11.5*,-7.4,47.0%*,i,i
CCOC(=O)c1c(NC(=O)CSc2nc3ccccc3s2)sc(C)c1C,i,i,i,i,-10.9,i,i,i
